RAD52 anneal inh: inhibitors of human RAD52 DNA annealing; P43351; recombinant RAD52 DNA annealing, FRET fluorescence; inhibition, % at 18.7 µM; 360,000 compounds, 0.46% hits; AID 651710;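 active = every replicate showing at least 50% inhibition; inconclusive = mean inhibition at least 50% but not in every replicate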
rRNA inh HTS: inhibitors of bacterial rRNA selective over humanized ribosomes; GFP signal change (wild-type ribosome), % (no concentration beside the values); AID 720706; 350,000 compounds, 1.6% hits; E. coli WT GFP vs humanized-ribosome RFP mutants, fluorescence, 24 h; stronger effect = lower value; DMSO median 0, no signal -100;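 active = significant combined selectivity score with lowered wild-type GFP, culture density cut under 30%, mutant RFP and density less affected; inactive = any of these conditions unmet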
AF4-AF9 inh: inhibitors of human MLL-AF4/AF9 interaction | 350,000 compounds, 0.47% hits | inhibition, % at 10 µM | AlphaScreen, biotin-AF4 peptide binding to FLAG-AF9 | P42568;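 active = every replicate reaching a set inhibition limit, whatever the replicate mean, cut at about 25% in these data; inconclusive = mean inhibition reaches that limit but some replicates miss it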;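 also: 0% = plate neutral control median and 100% = total signal loss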
GSIS activator: GLuc luminescence reporter in INS-1E cells, primary screen for activators of glucose-dependent secretion of insulin | INS-1E GLuc reporter insulin secretion, 2-3 h | activation, % at 16.6 µM | 370,000 compounds, 0.61% hits | AID 743287;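 active = lowest replicate activation of at least 40%, so every replicate reaches that level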;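 also: 0% = median of neutral control wells and 100% = median of IBMX positive control wells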
E-selectin induc: induces E-selectin expression in human endothelial cells; P16581; HUVEC E-selectin immunofluorescence imaging; normalized: neutral wells 0, TNF-alpha wells 100; 260,000 compounds, 0.37% hits; activation, % at 7.58 µM; AID 686992;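 active = mean E-selectin-positive cell signal at least 10% of the positive control, reached in at least 60% of replicates, without over 20% cell loss; inconclusive = no rule given, readout overlaps actives, possibly toxicity-flagged; inactive = the rest, including those meeting only one limit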
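Material: HUVEC primary endothelial cells; Amount: 3,000 cells per well; Dosing: single concentration; Medium: EGM-2 growth medium on 0.1% gelatin-coated wells; Read-out basis: percent E-selectin-positive cells; Signal: immunofluorescence imaging; Control set: TNF-alpha, DMSO.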
RAD54 inh: inhibitors of human RAD54 branch migration. RAD54 Holliday junction branch migration, FAM/BHQ fluorescence. inhibition, % at 10.4 µM. 360,000 compounds, 0.14% hits;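 active = mean normalized replicate activity at least 40 and at least half of replicates scoring 40 or more; inconclusive = only one of the two criteria met; inactive = mean below 40 and under half of replicates reaching 40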;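 also: 0% = median of neutral control wells and 100% = median of positive control wells; inhibitors cause a drop in the FAM fluorescence signal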
Target sequence (Q92698 whole entry, looked up): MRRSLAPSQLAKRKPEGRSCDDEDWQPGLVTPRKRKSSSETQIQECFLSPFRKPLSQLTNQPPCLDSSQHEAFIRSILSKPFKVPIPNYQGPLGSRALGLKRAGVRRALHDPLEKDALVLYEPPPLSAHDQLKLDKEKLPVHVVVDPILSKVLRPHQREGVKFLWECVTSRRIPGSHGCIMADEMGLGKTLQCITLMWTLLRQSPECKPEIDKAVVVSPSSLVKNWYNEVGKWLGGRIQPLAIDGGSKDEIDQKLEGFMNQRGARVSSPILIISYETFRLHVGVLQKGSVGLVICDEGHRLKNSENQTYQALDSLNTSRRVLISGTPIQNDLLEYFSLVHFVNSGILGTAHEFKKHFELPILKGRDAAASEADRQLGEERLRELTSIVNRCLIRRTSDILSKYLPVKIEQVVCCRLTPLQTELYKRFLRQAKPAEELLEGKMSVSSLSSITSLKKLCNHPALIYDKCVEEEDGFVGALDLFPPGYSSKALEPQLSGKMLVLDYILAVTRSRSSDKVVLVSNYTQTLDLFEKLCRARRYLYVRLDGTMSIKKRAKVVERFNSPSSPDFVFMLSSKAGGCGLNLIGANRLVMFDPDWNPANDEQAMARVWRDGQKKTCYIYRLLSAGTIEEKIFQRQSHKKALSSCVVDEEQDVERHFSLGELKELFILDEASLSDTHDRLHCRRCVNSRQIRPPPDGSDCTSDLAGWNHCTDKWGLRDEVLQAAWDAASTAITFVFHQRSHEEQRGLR
AID977621: wild-type E. coli growth inhibition versus H69 humanized strain – H69 mutant RFP, wild-type GFP, cherry-pick, dose response. 1,900 tested, under 10 active. activity change, negative = inhibition at 50 µM. shares compounds with rRNA inh HTS. fluorescence, 24 h;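 active = Wild-type ribosome reporter drop at least double the humanized mutant ribosome reporter drop, growth loss under a set limit; inconclusive = no clear call, values can overlap the other calls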;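 also: wild-type GFP and H69 mutant RFP strains grown together 50/50 in each well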
AID977628: E. coli growth inhibition, wild-type GFP versus h24 humanized RFP strain, dose response, h24 mutant RFP vs wild-type GFP, cherry-pick; shares compounds with rRNA inh HTS; E. coli WT GFP strain growth, fluorescence, 24 h; activity change, negative = inhibition at 50 µM; 1,900 tested, under 10 active; AID 977628;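 active = compound lowering the normal-ribosome reporter at least twice as much as the humanized-ribosome reporter, growth loss under a set limit; inconclusive = no clear call, values can overlap the other calls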;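 also: wild-type GFP and h24 humanized RFP strains co-cultured 1 to 1 per well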
Numbers without * were called inactive; ? = inconclusive; · = no result shown. Only some compounds are listed: those with a hit (about 2.6% of all), similar ones and a draw of the others.

SMILES | RAD52 anneal inh | rRNA inh HTS | AF4-AF9 inh | GSIS activator | E-selectin induc | RAD54 inh | AID977621 | AID977628
O=C(COc1ccc(Br)cc1)Nc1ccc(C(=O)Nc2ccccc2C(=O)O)cc1 | -2 | -28* | -5 | 27 | · | 9 | -2.8 | -6.1
COc1ccccc1Cc1c(-c2ccc(F)cc2)nc2ccc(Br)cn12 | -40 | -24* | 5 | -18 | 0 | -1 | -13 | -12
C[C@H](CO)N1C[C@H](C)[C@@H](CN(C)Cc2ccc(C(F)(F)F)cc2)Oc2c(NC(=O)C3CCOCC3)cccc2C1=O | 2 | -1 | -1 | -22 | -3 | -2 | · | ·
C[C@@H]1CN([C@H](C)CO)S(=O)(=O)c2ccc(C3=CCCC3)cc2O[C@H]1CN(C)C(=O)C1CC1 | · | 1 | · | -2 | 0 | · | · | ·
CCC(=O)N[C@@H]1CC[C@@H](CCNS(=O)(=O)c2ccc(Cl)cc2)O[C@@H]1CO | 2 | 1 | 0 | 11 | 1 | 10 | · | ·
CCCC#Cc1cnc2c(c1)C(=O)N([C@H](C)CO)C[C@H](C)[C@H](CN(C)C(=O)Nc1cc(F)ccc1F)O2 | -2 | 1 | -1 | -16 | 0 | 1 | · | ·
Cc1cc(CNC(=O)c2cc(-c3ccccc3)nc3ccccc23)nn1C | -14 | -24* | -2 | 7 | · | · | -7.1 | -14
COC(=O)c1ccc2nc(-c3cccc(Br)c3)c(Cc3ccsc3)n2c1 | -26 | -34* | -2 | -28 | -1 | 10 | ? | ·
COc1ccc(CCNS(=O)(=O)c2cccc(F)c2)cc1OC | · | · | · | · | · | 3 | · | ·
Cc1noc(C)c1S(=O)(=O)Nc1ccc2c(c1)C(=O)N([C@H](C)CO)C[C@H](C)[C@H](CN(C)C(=O)c1ccccc1)OCCCC[C@H](C)O2 | 2 | -3 | -10 | -14 | 0 | 10 | · | ·
CCN(C(=O)c1ccnc(C(C)(C)C)c1)c1ccccc1 | -11 | -34* | 1 | -2 | · | · | · | ?
Cc1cccc(-c2ccc(C3[C@@H]4CN(Cc5ccccc5F)C[C@H]3N4)cc2)c1 (stereo partly specified) | 49 | -58 | 9 | 23 | 0 | · | · | ·
COc1ccc(C(=O)Nc2nc3ccc(OC)cc3s2)cc1 | -12 | -32* | -5 | -5 | 0 | 11 | · | ?
CCN(C(=O)COC(=O)CCc1ccccc1)c1ccccc1 | -13 | -34* | -1 | -6 | · | -1 | · | -7.7
COc1cccc(C(=O)NC(C)c2ccc(Br)cc2)c1 (stereo unspecified) | -8 | -27* | -1 | -23 | -1 | · | -15 | -11
COc1ccc(N2CCN(CC(O)COC(c3ccccc3)c3ccccc3)CC2)cc1 (stereo unspecified) | -9 | -8 | 16 | -23 | · | -4 | · | ·
Cc1cc(C)n2nc(C(=O)Nc3cccc(S(=O)(=O)N(C)c4ccccc4)c3)nc2n1 | -28 | -26* | -6 | 0 | 2 | · | -15 | ·
Cn1cc(CN(CCO)Cc2cccs2)c(-c2cccc(Cl)c2)n1 | -3 | -31* | 4 | 5 | · | -9 | 5.9 | -12
CC(NC(=O)c1ccncc1)c1ccc(Cl)cc1Cl (stereo unspecified) | -27 | -33* | 1 | -21 | 0 | -8 | -2.2 | -7.2
CC(C)(C)Cc1nc2ccccc2n1CCc1ccccc1 | · | · | · | · | · | -12 | · | ·
CC(C)(Nc1ccccc1)C(=O)c1ccccc1 | -20 | -20* | -5 | -6 | · | 0 | -2.9 | ?
C[C@@H]1CN([C@@H](C)CO)C(=O)c2cc(-c3ccc(C#N)cc3)cnc2O[C@@H]1CN(C)C(=O)CC1CC1 | -5 | 4 | -3 | 18 | 0 | 0 | · | ·
Cc1cccc(C)c1NC(=O)C1(C)CSCC(=O)N1CCOc1ccccc1 (stereo unspecified) | 4 | -22* | -3 | -6 | 0 | · | -12 | -18
CCC(=O)N(C)C[C@H]1Oc2cc(-c3ccncc3)ccc2S(=O)(=O)N([C@@H](C)CO)C[C@H]1C | -4 | 0 | -8 | 23 | 0 | 9 | · | ·
CO[C@H]1CN(C)C(=O)c2cc(NC(=O)Nc3cccc(Cl)c3)ccc2OC[C@H](C)N(C)C[C@@H]1C | 22 | -3 | 6 | 10 | 0 | 13 | · | ·
O=[N+]([O-])c1cncc([N+](=O)[O-])c1Nc1cccc(O)c1 | -6 | -26* | -1 | -6 | · | 5 | · | -11
Cn1cc(CN2CCCC(C(=O)c3cccs3)C2)c(-c2cccc(Cl)c2)n1 (stereo unspecified) | -14 | -25* | 6 | -8 | · | 3 | -1.8 | -2.9
COc1ccc(CNc2cc(C)ccc2C)c(OC)c1OC | · | · | · | · | · | -5 | · | ·
COc1cccc(Cl)c1NC(=O)N1CCN(c2cc(C)nc3ccccc23)CC1 | -5 | -16 | 2 | -6 | 0 | 23 | · | ·
CC(C)CC#Cc1ccc2c(c1)O[C@@H](CN(C)C(=O)Nc1ccccc1)[C@@H](C)CN([C@H](C)CO)S2(=O)=O | 8 | 2 | -13 | -12 | 0 | 1 | · | ·
